# From ChEMBL document CHEMBL5329211, “Selective isoxazolopyrimidine PAT1 (SLC26A6) inhibitors for therapy of intestinal disorders” (RSC Med Chem, 2023)
# Activity calls are given as the source filed them. No cut-off for these calls is given here.
# Legend:
# [1] = molecular target: Solute carrier family 26 member 6 (Mus musculus) (UniProt Q8CIW6); assay: Inhibition of SLC26A6 (unknown origin) expressed in rat FRT cells coexpressing YFP halide-sensing protein assessed as iodide-chloride exchange incubated for 2 sec by fluorescence quenching analysis
# [2] = molecular target: Solute carrier family 26 member 6 (Mus musculus) (UniProt Q8CIW6); assay: Inhibition of SLC26A6 (unknown origin) expressed in rat FRT cells coexpressing YFP halide-sensing protein assessed as iodide-chloride exchange at 25 uM incubated for 2 sec by fluorescence quenching analysis relative to control
# Mus musculus = assay: In vivo inhibition of PAT1 in intestinal closed-loop CD-1 mouse model assessed as reduction in loop weight/length ratio in ileum measured for 30 mins; type: functional
# Procedure, shortened: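 Mice (wild-type CD1 or homozygous F508del CF, 10-16 wk, both sexes) fasted 24 h with free access to 5% dextrose water. Under isoflurane at 36-38 °C, 2-3 ileal loops (2-3 cm) were tied off and injected with 100 µL PBS pH 7.4 containing 30 µM inhibitor, 10 µM tenapanor or 0.1% DMSO vehicle. Loops removed at 0 or 30 min in separate mice; length and weight measured for fluid absorption. One-way ANOVA with Newman-Keuls.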
# Chain of Solute carrier family 26 member 6 (Mus musculus) (Q8CIW6 whole entry, looked up): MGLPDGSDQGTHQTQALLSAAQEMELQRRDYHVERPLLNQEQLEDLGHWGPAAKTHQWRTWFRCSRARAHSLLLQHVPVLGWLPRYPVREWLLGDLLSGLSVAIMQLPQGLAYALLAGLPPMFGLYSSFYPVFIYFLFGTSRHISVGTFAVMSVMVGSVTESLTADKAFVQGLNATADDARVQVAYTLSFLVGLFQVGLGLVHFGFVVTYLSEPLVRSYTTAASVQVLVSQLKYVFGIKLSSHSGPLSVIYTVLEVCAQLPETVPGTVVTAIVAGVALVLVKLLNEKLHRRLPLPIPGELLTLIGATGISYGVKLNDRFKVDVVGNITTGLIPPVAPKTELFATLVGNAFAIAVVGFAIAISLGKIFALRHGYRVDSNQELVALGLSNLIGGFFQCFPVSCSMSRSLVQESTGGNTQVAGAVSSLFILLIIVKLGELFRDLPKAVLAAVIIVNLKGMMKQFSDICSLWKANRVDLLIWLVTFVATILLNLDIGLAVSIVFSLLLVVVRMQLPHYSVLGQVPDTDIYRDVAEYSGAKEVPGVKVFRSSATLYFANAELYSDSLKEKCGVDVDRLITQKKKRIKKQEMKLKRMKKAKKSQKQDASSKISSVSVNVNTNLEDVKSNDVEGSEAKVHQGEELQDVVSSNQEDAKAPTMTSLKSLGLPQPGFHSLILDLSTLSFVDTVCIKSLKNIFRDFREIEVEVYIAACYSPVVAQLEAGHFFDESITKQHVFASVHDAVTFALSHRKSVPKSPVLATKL
smiles,measurement,setting,value
CCOC(=O)c1nc(NCc2ccc(F)cc2)c2c(C)noc2n1,IC50,[1],2.3 µM
CCCOc1ccc(CNc2nc(C(=O)OCC)nc3onc(C)c23)cc1,IC50,[1],5.7 µM
CCOC(=O)c1nc(NCc2cccnc2)c2c(-c3ccc(F)cc3)noc2n1,IC50,[1],3.4 µM
CCOC(=O)c1nc(NCc2cccc(C)c2)c2c(C)noc2n1,IC50,[1],1.1 µM
CCOC(=O)c1nc(NCc2ccc(OCC)cc2)c2c(C)noc2n1,IC50,[1],2 µM
CCOC(=O)c1nc(NCCc2ccsc2)c2c(C)noc2n1,IC50,[1],1.8 µM
CCOC(=O)c1nc(Nc2cccc(C)c2C)c2c(C)noc2n1,IC50,[1],1.2 µM
CCOC(=O)c1nc(NCc2cc(OC)ccc2OC)c2c(CC)noc2n1,IC50,[1],3.7 µM
CCOC(=O)c1nc(NCc2ccccc2)c2c(C)noc2n1,IC50,[1],1.8 µM
CCOC(=O)c1nc(NCc2cc(C)ccc2C)c2c(C)noc2n1,IC50,[1],1.5 µM
CCOC(=O)c1nc(NCCc2ccccc2)c2c(CC)noc2n1,IC50,[1],3.2 µM
CCOC(=O)c1nc(NCc2ccc(OC(C)C)cc2)c2c(C)noc2n1,IC50,[1],6.5 µM
CCOC(=O)c1nc(NCc2cccc(Br)c2)c2c(-c3ccc(F)cc3)noc2n1,inhibition,[2],< 25%
CCOC(=O)c1nc(NCc2ccc(Cl)cc2)c2c(CC)noc2n1,IC50,[1],3.4 µM
CCOC(=O)c1nc(NCCc2ccccc2Cl)c2c(CC)noc2n1,IC50,[1],5.2 µM
CCOC(=O)c1nc(NCc2ccc(C)cc2)c2c(CC)noc2n1,IC50,[1],3.8 µM
CCOC(=O)c1nc(NCc2cccc(F)c2)c2c(C)noc2n1,IC50,[1],2.2 µM
CCOC(=O)c1nc(NCc2ccccc2OC)c2c(C)noc2n1,IC50,[1],17.2 µM
CCOC(=O)c1nc(NCc2ccc(F)cc2)c2c(CC)noc2n1,IC50,[1],3.2 µM
CCOC(=O)c1nc(NCc2ccccc2OCC)c2c(C)noc2n1,inhibition,[2],< 25%
CCOC(=O)c1nc(NCCC(C)C)c2c(C)noc2n1,IC50,[1],2.3 µM
CCOC(=O)c1nc(NCc2ccccc2F)c2c(CC)noc2n1,IC50,[1],5.2 µM
CCOC(=O)c1nc(N2CCN(c3cccc(Cl)c3)CC2)c2c(C)noc2n1,IC50,[1],2.6 µM
CCOC(=O)c1nc(NCCc2ccco2)c2c(CC)noc2n1,IC50,[1],1.4 µM
CCOC(=O)c1nc(NCCc2cccs2)c2c(CC)noc2n1,IC50,[1],1.6 µM
CCOC(=O)c1nc(NCc2ccccc2)c2c(CC)noc2n1,IC50,[1],4.3 µM
CCOC(=O)c1nc(NCc2ccccc2F)c2c(C)noc2n1,IC50,[1],1.1 µM
CCOC(=O)c1nc(NCC(C)OC)c2c(-c3ccc(F)cc3)noc2n1 (stereo not drawn),IC50,[1],5.1 µM
CCOC(=O)c1nc(NCCc2ccc(Cl)cc2)c2c(CC)noc2n1,IC50,[1],5.2 µM
CCOC(=O)c1nc(NCCc2ccco2)c2c(C)noc2n1,IC50,[1],2.4 µM
CCOC(=O)c1nc(NCc2cccc(OC)c2)c2c(C)noc2n1,IC50,[1],4.4 µM
CCOC(=O)c1nc(NCc2cccc(Br)c2)c2c(C)noc2n1,IC50,[1],1.1 µM
CCOC(=O)c1nc(NCc2ccc(SC)cc2)c2c(C)noc2n1,IC50,[1],2.6 µM
CCOC(=O)c1nc(NCc2ccccc2OC)c2c(CC)noc2n1,IC50,[1],1.9 µM
CCOC(=O)c1nc(NCc2cc(Br)ccc2OC)c2c(CC)noc2n1,IC50,[1],2.5 µM
CCOC(=O)c1nc(NCc2ccccc2Cl)c2c(C)noc2n1,IC50,[1],1.1 µM
CCOC(=O)c1nc(Nc2ccccc2C)c2c(C)noc2n1,IC50,[1],3.7 µM
CN1Cc2c(Cl)cc(Cl)cc2[C@H](c2cccc(S(=O)(=O)NCCOCCOCCNC(=O)NCCCCNC(=O)NCCOCCOCCNS(=O)(=O)c3cccc([C@@H]4CN(C)Cc5c(Cl)cc(Cl)cc54)c3)c2)C1,inhibition,Mus musculus,Active
